# Rows were chosen to be rich in hits. Some 1.4% of all compounds tested hit in one or more screens of this group.
# Rce1 inh – yeast Ras-converting enzyme inhibition; yeast membranes, quenched prenylated peptide cleavage fluorescence; calls only; hit rate 0.27% among 290,000; AID 2563;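 active = fall in fluorescence gain of 50% or more versus controls, with final raw signal at or below 3038400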;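 also: plate controls were neutral control wells for no effect and wells lacking membranes for full effect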
# Fh CTSL1 inh – blocks F. hepatica cathepsin L1 in PFM18AAP counter-screen. recombinant F. hepatica cathepsin L1, Z-Leu-Arg-MCA fluorescence. inhibition, % at 5.96 µM. hit rate 0.49% among 300,000. AID 1906;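 active = inhibition above the mean of all tested compounds plus 3 SD, set per screening campaign, cut at about 17% in these data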;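 also: 0% = plate median of test compound wells and 100% = 1 µM Z-Phe-Ala-diazomethylketone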
# FXIa inh – factor XIa (human) inhibition. purified FXIa, Boc-Glu-Ala-Arg-AMC fluorogenic substrate. AID 798. hit rate 0.14% among 220,000. P03951. inhibition, % at 5 µM;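 active = inhibition of at least 40%; inactive = inhibition below 40%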;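 also: fluorescence of freed AMC excited at 355 nm; 0% = enzyme without compound and 100% = no enzyme blank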
# KLK5 inh – kallikrein 5 (human) inhibition; recombinant hK5, fluorogenic AMC substrate cleavage; hit rate 0.59% among 210,000; AID 873; Q9Y337; inhibition, % at 5 µM;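 active = inhibition of 40% or more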;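 also: 0% = enzyme controls without compound and 100% = no-enzyme blanks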
# thrombin 1536 – thrombin (human) inhibition; inhibition, % at 5 µM; hit rate 0.26% among 220,000; alpha-thrombin, Boc-VPR-AMC fluorogenic substrate cleavage; P00734;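 active = inhibition at or above 40%; inactive = inhibition below 40%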;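 also: 0% = enzyme with no compound and 100% = wells without enzyme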
#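 Test system: human alpha-thrombin protein / Dosing: one concentration per compound, 5 µM, with 0.2% DMSO / Medium: pH 7.5 Tris-saline with Tween 20 / Benchmarks: no-compound enzyme wells and no-enzyme blanks / Read-out basis: percent inhibition of thrombin substrate cleavage / Timing: reaction at room temperature / Measured by: fluorescence, ex 355 nm, em 460 nm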
# FXIIa inh – inhibitors of human coagulation factor XIIa | P00748 | purified FXIIa, Boc-QGR-AMC fluorogenic substrate, 2 h | inhibition, % at 5 µM | hit rate 0.3% among 220,000; in the data active = inhibition above about 40%;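 also: 0% = enzyme with no compound and 100% = blank without enzyme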
# Target sequence (P00748 20-372 limits assumed): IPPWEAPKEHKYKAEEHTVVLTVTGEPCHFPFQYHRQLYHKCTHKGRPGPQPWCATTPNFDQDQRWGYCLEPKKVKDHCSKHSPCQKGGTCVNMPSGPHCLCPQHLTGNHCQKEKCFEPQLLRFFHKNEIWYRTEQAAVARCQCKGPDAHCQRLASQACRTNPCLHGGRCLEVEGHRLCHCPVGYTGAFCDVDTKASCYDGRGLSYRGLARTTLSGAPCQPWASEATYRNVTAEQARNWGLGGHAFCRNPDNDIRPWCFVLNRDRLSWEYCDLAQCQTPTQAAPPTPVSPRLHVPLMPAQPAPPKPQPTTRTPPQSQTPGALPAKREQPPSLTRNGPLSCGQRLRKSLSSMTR
# Target sequence (P00748 373-615 limits assumed): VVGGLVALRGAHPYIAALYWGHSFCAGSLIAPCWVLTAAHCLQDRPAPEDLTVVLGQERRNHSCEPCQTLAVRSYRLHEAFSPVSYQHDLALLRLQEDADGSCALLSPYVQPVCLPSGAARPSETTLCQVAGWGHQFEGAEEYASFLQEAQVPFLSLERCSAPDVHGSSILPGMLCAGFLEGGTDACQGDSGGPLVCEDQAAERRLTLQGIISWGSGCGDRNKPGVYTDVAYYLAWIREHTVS
# Starred values were filed as active, the others as inactive; i = inactive; nt = no result given; + = active, no number.
SMILES,Rce1 inh,Fh CTSL1 inh,FXIa inh,KLK5 inh,thrombin 1536,FXIIa inh
COc1ccc(/C=C(/NC(=O)c2ccccc2)C(=O)N2CCOCC2)cc1OC,i,19*,nt,nt,nt,nt
COc1ccc(/C=N/Nc2nc(Nc3ccccc3)nc(N3CCCCC3)n2)cc1OC,i,1,6,0,-6,13
COc1cc(OC)cc(C(=O)NNC(=S)NC2CC2)c1,i,-4,5,4,-2,10
CSCCC(NS(=O)(=O)c1ccc2c(c1)c(=O)n(C)c(=O)n2C)C(=O)NC1CCN(Cc2ccccc2)CC1 (stereo unspecified),i,40*,2,nt,1,7
CCN1CCCC1CNC(=O)c1ccc2c(c1)N(Cc1ccccc1F)C(=O)c1ccccc1S2(=O)=O (stereo unspecified),i,52*,nt,nt,nt,nt
CCOC(=O)c1c(C)oc2c(F)c(F)c(F)c(F)c2c1=O,i,-3,19,2,1,13
CC(C)CCNC(=O)NC(=O)COC(=O)CNC(=O)C1CCCCC1,i,26*,-2,2,-1,8
Cc1ccc(S(=O)(=O)NCCC(=O)Nc2ccncc2)cc1C,i,-1,nt,nt,nt,nt
CCOC(=O)c1csc(-c2ccc(OC)c(OC)c2)n1,nt,1,3,0,nt,7
CC(=O)N1CCC(N2CCN(c3ccccc3F)CC2)CC1,i,-8,32,7,1,60*
CCN1CCN(CCCNC(=O)c2ccc(NC(=O)C3=C(C)OCCS3)cc2)CC1,i,0,nt,nt,nt,nt
Cc1ccsc1-c1nc(-c2ccccc2)c(-c2ccccc2)[nH]1,i,19*,8,-20,0,7
CCN(CC)CCNC(=O)c1cc2c(=O)n(C)c3ccccc3c2s1,+,1,nt,nt,nt,nt
Cc1ccc(C(=O)NC2(O)C(=O)c3ccccc3C2=O)cc1C,i,58*,4,5,5,13
CC(C)C[C@H](NC(=O)c1nc[nH]c1C(=O)N1CCc2ccccc2C1)C(=O)OC(C)(C)C,i,5,0,-1,-4,1
Cc1cccc([C@@H]2[C@@H]3C(=O)N(Cc4ccccc4)C(=O)[C@@H]3[C@]3(Cc4ccc(Cl)cc4)C(=O)N(c4ccc(Br)cc4)C(=O)N23)c1,i,0,nt,nt,nt,nt
Cc1cc2oc(C(=O)N(Cc3ccc(N(C)C)cc3)CC3CCCO3)c(C)c2cc1C (stereo unspecified),i,3,nt,nt,nt,nt
CN(C1=C(N2CCCCC2)C(=O)c2ccccc2C1=O)c1ccccc1,i,7,3,0,7,11
COC1CCN(C(=O)C2CCC(=O)N(CCc3cccc(F)c3)C2)CC1 (stereo unspecified),nt,7,nt,nt,nt,nt
Cc1ccnc(N=Cc2nc(-c3ccccc3Br)oc2O)c1,i,67*,-4,0,17,9
CC(=O)N=Cc1c(C)c(C#N)c(=O)n(C)c1O,i,0,3,nt,-3,11
N#Cc1c(-c2cccs2)nc(SCC(=O)c2cccs2)[nH]c1=O,i,2,19,71*,26,30
Cc1cccc(NC(=O)CSc2nnc(-c3ccncc3)n2C)c1,i,0,21,-9,2,30
CC(=O)c1c(C)nn(C(=O)c2cccs2)c1C,i,-4,8,56*,10,15
Cc1ccc2[nH]cc(C(=O)CCl)c2c1,i,61*,5,-17,-2,10
SMILES,Rce1 inh,Fh CTSL1 inh,FXIa inh,KLK5 inh,thrombin 1536,FXIIa inh
CCc1ccc(S(=O)(=O)/N=C2\C=C(NS(=O)(=O)c3ccccc3)C(=O)c3ccccc32)cc1,i,nt,nt,nt,nt,nt
O=C(CCSc1ccccn1)c1ccccc1,i,19*,-5,-11,1,2
COCc1cc(CNC(=O)C2CCC(=O)N(Cc3cccc(OC)c3)C2)[nH]n1 (stereo unspecified),i,nt,nt,nt,nt,nt
Oc1ccc(Cl)cc1/C=C/c1ccc2cccc(O)c2n1,i,nt,33,34,49*,39
COc1ccc(Cn2c(N)c(S(=O)(=O)c3cccs3)c3nc4ccccc4nc32)cc1,+,2,0,-92,-11,8
COc1ccc(-c2ccc(Nc3ccc(C(=O)N4CCOCC4)cc3)nn2)cc1OC,nt,3,3,-3,-1,14
Cc1c(C(=O)N2CCOCC2)sc(NC(=O)CCl)c1C#N,i,17*,nt,nt,nt,nt
COc1ccc(-n2nc(C(=O)Nc3nc4ccc(OC)cc4s3)c3ccccc3c2=O)c(OC)c1,i,-1,4,-3,-2,9
COc1ccc2oc(C(=O)N(C)Cc3ccc(OC(F)F)cc3)c(C)c2c1,i,0,nt,nt,nt,nt
COc1ccc(-c2ccc(/C=C(\NC(=O)c3ccccc3)C(=O)N3CCOCC3)o2)cc1,i,78*,-1,4,-9,9
CC1=NN(C(C#N)c2ccccc2)C(c2ccccc2)C1 (stereo unspecified),i,18*,1,4,1,7
CCOC(=O)N1CCN(C(=O)c2oc3ccc(S(=O)(=O)N4CCOCC4)cc3c2C)CC1,i,0,-8,-9,40*,3
Cc1ccc(-c2noc(C3CCCN(C(=O)c4ccc(F)cc4F)C3)n2)cc1 (stereo unspecified),i,-3,-4,-13,1,8
CCOc1cc(/C=N/Nc2nc(Nc3ccccc3)nc(N3CCCCC3)n2)ccc1OCC(=O)O,i,5,24,45*,-9,19
Nc1ccc(Cc2ccc(N)c(C(=O)O)c2)cc1C(=O)O,+,-2,-15,8,-7,-3
CC1=NOC(=O)/C1=C\c1ccc(-c2ccccc2Br)o1,i,nt,0,-4,7,15
O=C(Nc1nnc(SCCN2CCOCC2)s1)C1CC(=O)N(c2ccccc2)C1 (stereo unspecified),i,1,nt,nt,nt,nt
COc1cccc(NC(=S)NCCC(c2ccccc2)c2ccccc2)c1,i,0,-15,-20,41*,0
S=C(NCc1cccs1)NCC1CCCO1 (stereo unspecified),i,nt,26,14,60*,25
Cc1ccc(/C=C2\SC(=S)N(CCCC(=O)Nc3cccc(C(=O)O)c3)C2=O)cc1,i,7,nt,nt,nt,nt
CCCCn1c(=O)[nH]c(=O)c2c1nc(-c1ccc(OC)c(Br)c1)n2CC(C)C,+,9,nt,nt,nt,nt
CC(CN1C(C)CCCC1C)OC(=O)c1ccc(Cl)cc1Cl (stereo unspecified),i,-2,25,34,10,45*
CC(C)CN(C(=O)COC(=O)CNC(=O)c1ccccc1F)c1c(N)n(Cc2ccccc2)c(=O)[nH]c1=O,i,-3,nt,nt,nt,nt
COc1ccc(S(=O)(=O)N(CCCN2CCCC2=O)Cc2cc3cc(C)c(C)cc3[nH]c2=O)cc1,i,nt,1,86*,29,10
CCCCC(=O)N1CC(=O)Nc2ccc(F)cc2C1c1ccccc1 (stereo unspecified),i,1,nt,nt,nt,nt
O=c1nc(N2CCOCC2)nc(N/N=C/c2ccc3c(c2)OCO3)[nH]1,i,0,-3,6,-1,0
COc1ccc(CC(=O)NNC(=O)c2ccc(Br)o2)cc1,i,2,nt,nt,nt,nt
Cc1oc(C)c(C(=O)O)c1C(=O)O,i,-8,-7,-9,-4,2

# Compound activity from PubChem.
